Drawing on ChEMBL document CHEMBL1275439, “Acquisition of a plasmid-borne blaOXA-58 gene with an upstream IS1008 insertion conferring a high level of carbapenem resistance to Acinetobacter baumannii” (2008), this text covers MIC for nine compounds.

The structures appear in SMILES notation. Converted amounts (≈) assume the structure as drawn. A value given as a limit tells only on which side of the number the result lay.

Type in all cases: functional
The subject of assay [1] is Acinetobacter baumannii. As to the kind of experiment: Antimicrobial activity against Acinetobacter baumannii Ab290 harboring TVICU53 plasmid by broth dilution test. The method in brief: (§1)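 Recombinant plasmids were electroporated (2.5 kV, 25 µF) into electrocompetent cells harvested at exponential phase (OD600 0.5–0.7). Cells were recovered in SOC broth at 37°C for 1 h and selected on antibiotics. MICs were then read by Sensititre broth dilution or agar dilution per CLSI, with carbapenems confirmed by Etest. Tests were run in duplicate with ATCC 25922/27853 controls.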
On the technique in general: Broth dilution looks for growth in wells or tubes with falling amounts of substance.

Assay [2] relates to Acinetobacter baumannii. The assay is described as follows: Antimicrobial activity against Acinetobacter baumannii Ab290 containing plasmid harboring OXA-58-4 by broth dilution test. The gist of the method: as §1
The subject of assay [3] is Acinetobacter baumannii. The assay is described as follows: Antimicrobial activity against Acinetobacter baumannii Ab290 containing plasmid harboring OXA-58-3 by broth dilution test. The gist of the method: as §1
Assay [4] relates to Acinetobacter baumannii. As to the kind of experiment: Antimicrobial activity against Acinetobacter baumannii TVICU53 by broth dilution test. The method in brief: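 MICs by broth dilution on automated susceptibility plates, or by agar dilution, read and interpreted per CLSI guidelines; carbapenem MICs confirmed by Etest. Clinical isolate tested against a panel of aminoglycosides, β-lactams, β-lactam/inhibitor combinations, carbapenems, ciprofloxacin, chloramphenicol and trimethoprim-sulfamethoxazole. E. coli ATCC 25922 and P. aeruginosa ATCC 27853 run as quality controls. All tests done in duplicate.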

The test system of assay [5] is Escherichia coli. The assay is described as follows: Antimicrobial activity against Escherichia coli DH5alpha harboring plasmid containing OXA-58-4 by broth dilution test.
For assay [6], the system named is Acinetobacter baumannii. The assay is described as follows: Antimicrobial activity against Acinetobacter baumannii Ab290 by broth dilution test. The method in brief:
(§2)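 MICs determined by broth dilution on automated Sensititre susceptibility plates or by agar dilution, interpreted per CLSI guidelines. Carbapenem MICs confirmed by Etest. E. coli ATCC 25922 and P. aeruginosa ATCC 27853 served as quality-control strains. All tests done in duplicate.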

In assay [7] the test system is Escherichia coli. As to the kind of experiment: Antimicrobial activity against Escherichia coli DH5alpha by broth dilution test.
The subject of assay [8] is Acinetobacter baumannii. The assay is described as follows: Antimicrobial activity against Acinetobacter baumannii ATCC 15151T by broth dilution test. The method in brief:
as §2

For assay [9], the system named is Escherichia coli. The assay is described as follows: Antimicrobial activity against Escherichia coli DH5alpha harboring plasmid containing OXA-58-3 by broth dilution test.
The test system of assay [10] is Acinetobacter baumannii. As to the kind of experiment: Antimicrobial activity against Acinetobacter baumannii ATCC 15151T containing plasmid harboring OXA-58-3 by broth dilution test. The gist of the method: as §1

In general, MIC refers to the least concentration at which growth counts as inhibited. A lower MIC goes with inhibition by little substance. Take `CC1(C)S[C@@H]2[C@H](NC(=O)[C@H](N)c3ccc(O)cc3)C(=O)N2[C@H]1C(=O)O` [AMOXICILLIN]: the MIC was greater than 256 µg/mL against Acinetobacter baumannii [1]; greater than 256 µg/mL in the assay with Acinetobacter baumannii [2]; greater than 256 µg/mL with Acinetobacter baumannii [3]; greater than 256 µg/mL in the assay on Acinetobacter baumannii [4]; greater than 256 µg/mL in the assay with Escherichia coli [5]; 32 µg/mL (≈ 87.6 µM) with Acinetobacter baumannii [6]. Besides, the MIC is 8 µg/mL (≈ 21.9 µM) in the assay with Escherichia coli [7], greater than 256 µg/mL against Acinetobacter baumannii [8] and greater than 256 µg/mL against Escherichia coli [9].

Regarding `C[C@H]1[C@H](NC(=O)/C(=N\OC(C)(C)C(=O)O)c2csc(N)n2)C(=O)N1S(=O)(=O)O` [AZTREONAM], the minimum inhibitory concentration (MIC) against Acinetobacter baumannii [1] was 16 µg/mL (≈ 36.7 µM); with Acinetobacter baumannii [3], 16 µg/mL (≈ 36.7 µM); in the assay with Acinetobacter baumannii [4], 64 µg/mL (≈ 147 µM); in the assay on Escherichia coli [7], less than 0.12 µg/mL; against Acinetobacter baumannii [10], 128 µg/mL (≈ 294 µM); with Acinetobacter baumannii [8], 64 µg/mL (≈ 147 µM). Moreover, the MIC in the assay with Escherichia coli [9] is less than 0.12 µg/mL.

`Cc1nnc(SCC2=C(C(=O)O)N3C(=O)[C@@H](NC(=O)Cn4cnnn4)[C@H]3SC2)s1` [CEFAZOLIN]: the MIC in the assay with Acinetobacter baumannii [4] was greater than 128 µg/mL; in the assay with Acinetobacter baumannii [6] it was greater than 128 µg/mL; against Escherichia coli [7], 4 µg/mL (≈ 8.8 µM); in the assay with Acinetobacter baumannii [8] it was greater than 128 µg/mL; with Escherichia coli [9], 8 µg/mL (≈ 17.6 µM).

Consider `CO/N=C(\C(=O)N[C@@H]1C(=O)N2C(C(=O)O)=C(COC(C)=O)CS[C@H]12)c1csc(N)n1` [CEFOTAXIME], for which the MIC in the assay with Acinetobacter baumannii [1] was 8 µg/mL (≈ 17.6 µM); against Acinetobacter baumannii [3], 8 µg/mL (≈ 17.6 µM); with Acinetobacter baumannii [4], 64 µg/mL (≈ 141 µM); with Acinetobacter baumannii [6] it was 8 µg/mL (≈ 17.6 µM); with Escherichia coli [7] it was less than 0.12 µg/mL; with Acinetobacter baumannii [10] it was 16 µg/mL (≈ 35.1 µM). The same compound registered an MIC with Acinetobacter baumannii [8] of 16 µg/mL (≈ 35.1 µM).

As to `CC(C)(O/N=C(\C(=O)N[C@@H]1C(=O)N2C(C(=O)[O-])=C(C[n+]3ccccc3)CS[C@H]12)c1csc(N)n1)C(=O)O` [CEFTAZIDIME], the MIC against Acinetobacter baumannii [1] is 4 µg/mL (≈ 7.32 µM); against Acinetobacter baumannii [3] it was 4 µg/mL (≈ 7.32 µM); against Acinetobacter baumannii [4], 128 µg/mL (≈ 234 µM); with Acinetobacter baumannii [6], 4 µg/mL (≈ 7.32 µM); in the assay on Escherichia coli [7] it was less than 0.12 µg/mL; with Acinetobacter baumannii [10] it was 8 µg/mL (≈ 14.6 µM). For the same compound, the MIC is 8 µg/mL (≈ 14.6 µM) in the assay with Acinetobacter baumannii [8] and less than 0.12 µg/mL with Escherichia coli [9].

`CO/N=C(\C(=O)N[C@@H]1C(=O)N2C(C(=O)O)=C(COC(N)=O)CS[C@H]12)c1ccco1` [CEFUROXIME]: the MIC is 32 µg/mL (≈ 75.4 µM) against Acinetobacter baumannii [1]; 32 µg/mL (≈ 75.4 µM) with Acinetobacter baumannii [3]; greater than 128 µg/mL in the assay on Acinetobacter baumannii [4]; 32 µg/mL (≈ 75.4 µM) against Acinetobacter baumannii [6]; 4 µg/mL (≈ 9.43 µM) in the assay with Escherichia coli [7]; greater than 128 µg/mL against Acinetobacter baumannii [8]. Moreover, the lowest concentration to inhibit growth against Escherichia coli [9] (MIC) was 4 µg/mL (≈ 9.43 µM).

For `C[C@@H](O)[C@H]1C(=O)N2C(C(=O)O)=C(SCCNC=N)C[C@H]12` [IMIPENEM ANHYDROUS], the MIC against Acinetobacter baumannii [1] turned out to be 32 µg/mL (≈ 107 µM); in the assay with Acinetobacter baumannii [2] it was 1 µg/mL (≈ 3.34 µM); with Acinetobacter baumannii [3] it was 64 µg/mL (≈ 214 µM); in the assay on Acinetobacter baumannii [4] it was 64 µg/mL (≈ 214 µM); in the assay on Escherichia coli [5], 0.25 µg/mL (≈ 0.835 µM); in the assay with Acinetobacter baumannii [6], 0.25 µg/mL (≈ 0.835 µM). Also, the MIC stood at 0.25 µg/mL (≈ 0.835 µM) with Escherichia coli [7], 32 µg/mL (≈ 107 µM) in the assay on Acinetobacter baumannii [10], 0.5 µg/mL (≈ 1.67 µM) in the assay with Acinetobacter baumannii [8] and 2 µg/mL (≈ 6.68 µM) against Escherichia coli [9].

For `C[C@@H](O)[C@H]1C(=O)N2C(C(=O)O)=C(S[C@@H]3CN[C@H](C(=O)N(C)C)C3)[C@H](C)[C@H]12` [MEROPENEM], the MIC was 16 µg/mL (≈ 41.7 µM) in the assay with Acinetobacter baumannii [1]; 0.5 µg/mL (≈ 1.3 µM) against Acinetobacter baumannii [2]; 16 µg/mL (≈ 41.7 µM) in the assay on Acinetobacter baumannii [3]; 16 µg/mL (≈ 41.7 µM) against Acinetobacter baumannii [4]; 0.25 µg/mL (≈ 0.652 µM) against Acinetobacter baumannii [6]; less than 0.25 µg/mL in the assay with Escherichia coli [7]. Besides, the MIC with Acinetobacter baumannii [10] amounted to 32 µg/mL (≈ 83.4 µM); in the assay with Acinetobacter baumannii [8], 0.5 µg/mL (≈ 1.3 µM).

As to `CC1(C)S[C@@H]2[C@H](NC(=O)[C@H](C(=O)O)c3ccsc3)C(=O)N2[C@H]1C(=O)O` [TICARCILLIN], the minimal inhibitory concentration (MIC) against Acinetobacter baumannii [1] is greater than 1020 µg/mL; in the assay on Acinetobacter baumannii [2] it was 256 µg/mL (≈ 666 µM); in the assay on Acinetobacter baumannii [3], greater than 1020 µg/mL; against Acinetobacter baumannii [4] it was greater than 1020 µg/mL; in the assay on Escherichia coli [5] it was 256 µg/mL (≈ 666 µM); against Acinetobacter baumannii [6], 16 µg/mL (≈ 41.6 µM). The MIC in the assay on Escherichia coli [7] was 8 µg/mL (≈ 20.8 µM); against Acinetobacter baumannii [10] it was greater than 1020 µg/mL; in the assay with Acinetobacter baumannii [8], 8 µg/mL (≈ 20.8 µM); against Escherichia coli [9] it was greater than 1020 µg/mL.
